Screening results: PubChem BioAssay, several laboratories
Apaf-1 inh – inhibitors of human Apaf-1 apoptosome, primary screen, biochemical, DEVD-Rh110 fluorescence, uHTS; Apoptotic protease-activating factor 1 (Homo sapiens), O14727; reconstituted apoptosome caspase-3 activity; inhibition, % at 20 µM; 330,000 tested, 0.71% active; AID 489030, 2010; active = inhibition of at least 40% at 20 µM;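 also: plate controls were DMSO wells for no effect and DEVD-CHO caspase inhibitor wells for full effect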
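System: Apoptosome proteins | Medium: Hepes pH 7.5 with detergent and BSA | Also added: Cytochrome c trigger plus (Z-DEVD)2-Rh110 caspase-3 substrate | Incubation: 30 min compound preincubation, 50 min activation, room temperature | Detection: Rhodamine 110 fluorescence at Ex 480/Em 540 nm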
CTSL1 counter – Fasciola hepatica cathepsin L1 inhibitors, primary screen, counter-screen for PFM18AAP inhibitor project, biochemical, QFRET, fluorogenic peptide substrate | recombinant F. hepatica cathepsin L1, Z-Leu-Arg-MCA fluorescence | inhibition, % at 5.96 µM | 300,000 tested, 0.49% active;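 active = inhibition above the mean of all tested compounds plus 3 SD, set per screening campaign, cut at about 17% in these data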;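 also: 0% = plate median of test compound wells and 100% = 1 µM Z-Phe-Ala-diazomethylketone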
TDP2 inh – human TDP2 enzyme inhibitors, primary screen, biochemical, epi absorbance, recombinant enzyme. Tyrosyl-DNA phosphodiesterase 2 (Homo sapiens), O95551. T5PNP hydrolysis, p-nitrophenol absorbance 415 nm. inhibition, % at 12.8 µM. 370,000 tested, 0.34% active;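 active = inhibition above the mean of all tested compounds plus 3 SD, set per campaign, cut at about 25% in these data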;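 also: 0% = DMSO with enzyme and 100% = buffer with substrate but no TDP2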
Target sequence (O95551 whole entry, looked up): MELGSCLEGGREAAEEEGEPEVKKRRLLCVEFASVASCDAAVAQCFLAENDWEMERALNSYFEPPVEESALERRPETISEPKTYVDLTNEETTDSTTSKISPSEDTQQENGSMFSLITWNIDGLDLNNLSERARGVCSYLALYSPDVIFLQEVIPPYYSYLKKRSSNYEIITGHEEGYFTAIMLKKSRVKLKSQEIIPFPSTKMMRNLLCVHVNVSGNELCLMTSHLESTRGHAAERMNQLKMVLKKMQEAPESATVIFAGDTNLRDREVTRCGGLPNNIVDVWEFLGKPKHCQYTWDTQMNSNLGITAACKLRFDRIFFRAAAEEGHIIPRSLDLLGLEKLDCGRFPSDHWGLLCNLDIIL
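System: recombinant human TDP2 / Amount: 120 nM TDP2 per well / Also added: 5 mM T5PNP chromogenic substrate / Doses: 12.8 µM single point, 1% DMSO / Incubation: 2 h at 37 °C / Detection: p-Nitrophenol epi absorbance / Evaluation: % inhibition relative to enzyme-containing and enzyme-free wells / Repeats: singlicate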
GSTO1 counter – inhibitors of recombinant GSTO1, primary screen, counter-screen for RBBP9 inhibitor project, biochemical, fluorescence polarization; AID 1974, 2009; inhibition, % at 5.96 µM; activity-based probe fluorescence polarization; 300,000 tested, 1.1% active;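 active = inhibition above the campaign mean inhibition plus 3 SD, cut at about 35% in these data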;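 also: 0% = GSTO1-1 with DMSO and 100% = wells lacking GSTO1-1 enzyme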
Target sequence (P78417 whole entry, looked up): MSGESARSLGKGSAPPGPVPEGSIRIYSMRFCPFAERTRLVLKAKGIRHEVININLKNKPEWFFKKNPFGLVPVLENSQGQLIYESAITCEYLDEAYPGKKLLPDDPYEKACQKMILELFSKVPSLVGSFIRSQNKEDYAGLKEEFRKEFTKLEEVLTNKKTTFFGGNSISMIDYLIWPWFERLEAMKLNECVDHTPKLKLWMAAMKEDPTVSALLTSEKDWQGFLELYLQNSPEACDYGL
PAD4 FP inh – human PAD4 inhibitors, primary screen, biochemical, fluorescence polarization, 1536-well format; Protein-arginine deiminase type-4 (Homo sapiens), Q9UM07; recombinant PAD4, RCA probe fluorescence polarization; inhibition, % at 6.36 µM; 330,000 tested, 0.41% active; AID 485272, 2010;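 active = percent inhibition above a cutoff equal to the mean of all tested compounds plus 3 SD, cut at about 15% in these data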;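 also: 0% = PAD4 with RCA probe and DMSO and 100% = probe without PAD4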
PAD4 confirm – human PAD4 inhibitors, confirmation, biochemical, fluorescence polarization | shares compounds with PAD4 FP inh | recombinant PAD4, RCA probe fluorescence polarization | inhibition, % at 6.36 µM | 1,200 tested, 28% active | AID 488796, 2010;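 active = mean inhibition across replicates above the hit cutoff set by the earlier primary screen, cut at about 15% in these data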;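 also: inhibitors block active-site labeling by the probe so polarization falls; 0% = PAD4 with probe and DMSO and 100% = probe without PAD4 enzyme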
Apaf-1 inh conf – Apaf-1 inhibitors, single-dose retest, confirmation, biochemical, fluorescence, DEVD-Rh110, 20 µM; shares compounds with Apaf-1 inh; 1,800 tested, 25% active; inhibition, % at 20 µM; reconstituted apoptosome, caspase-3 DEVD-Rh110 fluorescence;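 active = mean inhibition of at least 40% at 20 µM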;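 also: plate controls were DMSO wells for no effect and DEVD-CHO caspase inhibitor control wells for full effect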
Rh110 quench – Rh110 fluorescence interference by putative Apaf-1 inhibitors, confirmation, artefact control for Apaf-1 inhibitor project, biochemical, 20 µM. shares compounds with Apaf-1 inh. quenched caspase reaction. activation (fluorescence interference), % at 20 µM. 1,800 tested, under 10 active. AID 504615, 2011;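 active = signal rise of 40% or more at 20 µM, treated as a fluorescence artifact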
Apaf1 inh interf – fluorescence interference of Apaf-1 inhibitor hits, dose response, artefact control for Apaf-1 inhibitor project. shares compounds with Apaf-1 inh. fluorescence interference counterscreen, Apaf-1 assay format. 460 tested, under 10 active. AID 588538, 2011. IC50, µM; call rule not given here
TDP2 confirm – human TDP2 enzyme inhibitors, retest, confirmation, biochemical, epi absorbance, recombinant enzyme; shares compounds with TDP2 inh; absorbance read-out; inhibition, % at 12.8 µM; 1,100 tested, 22% active; in the data active = inhibition above about 25%;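 also: 0% = vehicle with enzyme and 100% = no enzyme buffer only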
Numbers without * were called inactive; nt = not tested or not shown; ! = not active in a repeat. Only some compounds are listed: those with a hit (about 1.8% of all), similar ones and a draw of the others.

SMILES	Apaf-1 inh	CTSL1 counter	TDP2 inh	GSTO1 counter	PAD4 FP inh	Apaf-1 inh conf	Rh110 quench	others
Cn1c(O)c(C2=NNC(c3ccc(Cl)cc3)C2)c(=O)n(C)c1=O (centres undefined)	-6	-1	-19	3	4	nt	nt
CCCCCn1c(NC(=O)c2ccco2)c(C(=O)OCC)c2nc3ccccc3nc21	92*	3	nt	74*	7	49*	9	Apaf1 inh interf=>100
O=C1CC(c2cccnc2)=NN1c1ccccc1	21	0	46*	31	52*	nt	nt	PAD4 confirm=2;TDP2 confirm=12
CC(C)C(C(=O)NC(C)(C)C)N1C(=O)CN=C(c2ccccc2)c2ccccc21 (centres undefined)	nt	nt	-4	nt	nt	nt	nt
COCCOC(=O)c1c(N)n(Cc2ccc(OC)cc2)c2nc3ccccc3nc12	66*	2	-1	32	-9	21	9
COc1cc(/C=C2\C(=O)NC(=O)N(c3ccccc3)C2=O)c([N+](=O)[O-])cc1OC	nt	nt	25*	nt	nt	nt	nt	TDP2 confirm=9
C=C1[C@@H](C)C2[C@H](Cc3ccccc3)NC(=O)[C@]23[C@H](OC(C)=O)/C=C/[C@@](C)(O)C(=O)[C@@H](C)C/C=C/[C@H]3[C@@H]1O (some centres undefined)	nt	nt	-9	nt	nt	nt	nt
NC(N)=N/N=C/c1ccc(N(c2ccccc2)c2ccccc2)cc1	61*	3	-12	9	2	43*	3	Apaf1 inh interf=>100
c1cncc(C2Nc3cccc4cccc(c34)N2)c1	42*	1	1	64*	-7	11	1
COc1ccc(Cn2c(N)c(C(=O)NCc3ccco3)c3nc4ccccc4nc32)cc1OC	66*	4	-7	53*	-4	25	11
CC(C)S(=O)(=O)N1Cc2ccc(Br)cc2-n2nncc2C1	nt	nt	-4	nt	nt	nt	nt
COC(=O)C1=C(c2ccc(F)cc2F)C[C@@H]2CC[C@H]1N2C(=O)NCCOc1ccccc1Cl	19	nt	nt	nt	-2	nt	nt
O=c1cc(C2CCNCC2)[nH][nH]1	58*	-1	56*	19	37*	9	-6	PAD4 confirm=-1;TDP2 confirm=5
CCC(=O)Nc1ccccc1	-5	-2	11	-9	1	nt	nt
O=C1CC(=O)N(Cc2ccccc2)C(=S)N1	-3	0	32*	9	-6	nt	nt	TDP2 confirm=9
CN1/C(=C\C=Nc2ccccc2)C(C)(C)c2ccccc21	7	2	-2	-9	-52	nt	nt
COC(=O)C1=C(c2ccc(-c3ccccc3)c(F)c2)C[C@@H]2CC[C@H]1N2C(=O)N1CCOCC1	20	nt	-4	nt	2	nt	nt
CCN(CC)c1ccc(N=Cc2c(O)n(-c3cc(OC)ccc3OC)c(=O)[nH]c2=O)cc1	48*	1	8	17	18*	13	1	PAD4 confirm=2
COc1ccc2c(c1)c(C(=O)O)c(C)n2CC(C)C	-11	-1	-22	2	0	nt	nt
C/C(CC(c1ccccc1)c1c(O)c2ccccc2oc1=O)=N\Nc1ccc([N+](=O)[O-])cc1[N+](=O)[O-] (centres undefined)	5	7	-5	37*	-10	nt	nt
c1cncc(C2CCCCN2)c1 (centres undefined)	-6	-1	-4	3	-4	nt	nt
Nc1cncc(C(=O)O)c1	41*!	-2	-3	-3	1	nt	nt
CN1/C(=C\C=C2C(=O)NC(=O)NC2=O)C(C)(C)c2ccccc21	14	20*	-2	-2	-1	nt	nt
CCCNC(=O)c1c(N)n(Cc2ccc3c(c2)OCO3)c2nc3ccccc3nc12	83*	-1	nt	16	-7	20	-4
Cc1ccc2c(C)cccc2c1	nt	nt	-2	nt	nt	nt	nt
SMILES	Apaf-1 inh	CTSL1 counter	TDP2 inh	GSTO1 counter	PAD4 FP inh	Apaf-1 inh conf	Rh110 quench	others
Cc1ccc(C[n+]2c(-c3ccc(C)cc3)cc(-c3ccc(C)cc3)cc2-c2ccc(C)cc2)cc1	79*	3	nt	4	-9	37	7
N#CCCC#N	nt	nt	2	nt	nt	nt	nt
O=C(NC1CCCCC1)N1Cc2cc(Br)ccc2-n2nncc2C1	nt	nt	10	nt	nt	nt	nt
Clc1ccc(C(c2ccc(Cl)cc2)n2cc[n+](CC(OCc3ccc(Cl)cc3Cl)c3ccc(Cl)cc3Cl)c2)cc1 (centres undefined)	89*	3	-2	-9	-1	79*	8	Apaf1 inh interf=>100
COc1ccc(/C=N\N=C(N)N)cc1	-3	2	3	0	8	nt	nt
NNc1n[nH]c(=S)n1N	15	2	33*	31	-3	nt	nt	TDP2 confirm=-5
CCOC(=O)CC[C@@H]1CC[C@]2(CCCN(Cc3cccnc3)C2)O1	nt	nt	9	nt	nt	nt	nt
Cc1ccc(-c2cc(-c3ccc(C)cc3)[n+](-c3ccc(C(=O)O)cc3)c(-c3ccc(C)cc3)c2)cc1	18	3	-13	-3	-3	nt	nt
C=C1C(=O)C(C)=C2C(=O)N3Cc4[nH]c5ccccc5c4CC3(C(=O)OC)C12 (centres undefined)	nt	nt	7	nt	nt	nt	nt
O=c1[nH]c2ccccc2n1C1CCN(CCCC(c2ccc(F)cc2)c2ccc(F)cc2)CC1	56*	1	-4	4	-1	14	2
CC(C)CCn1c(N)c(C(=O)NCc2cccs2)c2nc3ccccc3nc21	89*	4	nt	3	-4	30	5
COC1CCCCC1NCCc1ccccc1 (centres undefined)	-12	0	26*	7	0	nt	nt	TDP2 confirm=-2
